≈ marks a conversion by molar mass, not a printed value. Like-named read-outs stand apart in the source and are kept apart here.
Experiments:
[1] = system: Human embryonic lung (HEL) cells; details: HEL cell cultures; microscopically detectable alteration of normal cell morphology
[2] = system: Aspergillus fumigatus (NCIM 2081); assay: MIC, broth microdilution; assay type: cell-based; details: NCIM2081, read-out: Minimum inhibitory concentration (MIC), AF
Procedure, shortened: (§1)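 Antifungal MICs by CLSI broth microdilution in Sabouraud liquid medium. Test compounds and standard drugs are serially diluted two-fold from 512 to 0.25. The fungal broth culture is grown 24 h at 35 °C to a 0.5 McFarland turbidity, then adjusted with sterile solution to the final inoculum.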

[3] = system: Escherichia coli (ATCC 8739); assay: MIC, broth microdilution; assay type: cell-based; details: ATCC8739, read-out: Minimum inhibitory concentration (MIC), EC
Procedure, shortened: (§2)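 Broth microdilution per CLSI in Mueller-Hinton broth, using two-fold serial dilutions of test compound and reference drugs from 512 to 0.25. Bacterial broth cultures were grown 2-6 h to 0.5 McFarland turbidity, then diluted with sterile solution to the final inoculum. MIC is reported in µg/mL.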

Vaccinia virus = assay: microbe, parasite or virus in culture; assay type: cell-based; details: Orthopoxvirus vaccinia, HEL, read-out: Antiviral EC50, Vaccinia virus
[4] = system: Candida albicans (NCIM 2087); assay: Agar disk diffusion, inhibition zone; assay type: cell-based; details: 100 µg/8 mm disc, triplicate, mean ± SD
Coxsackie virus B4 = assay: CPE reduction assay in Vero cells; assay type: cell-based; details: Enterovirus B, read-out: Antiviral EC50, Coxsackie virus B4
[5] = system: Salmonella typhimurium (NCIM-2501); assay: Agar disk diffusion, inhibition zone; assay type: cell-based; details: 100 µg/8 mm disc, triplicate, mean ± SD
Vero cells = details: Vero cell cultures; microscopically detectable alteration of normal cell morphology
[6] = system: Aspergillus niger (NCIM 2191); assay: Agar disk diffusion, inhibition zone; assay type: cell-based; details: 100 µg/8 mm disc, triplicate, mean ± SD
Procedure, shortened: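 For the fungal strain, discs soaked in test compound solution (DMSO stock diluted with distilled water) sat on seeded Mueller-Hinton agar. Clotrimazole was the reference. Incubation ran 48 h at 35 °C, in triplicate. Zone of growth inhibition recorded in mm as the mean diameter around each disc.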

[7] = system: Streptococcus pneumonia (ATCC 49619); assay: Agar disk diffusion, inhibition zone; assay type: cell-based; details: 100 µg/8 mm disc, triplicate, mean ± SD
[8] = system: Escherichia coli (ATCC 8739); assay: Agar disk diffusion, inhibition zone; assay type: cell-based; details: 100 µg/8 mm disc, triplicate, mean ± SD
Procedure, shortened: (§3)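 Agar disk diffusion on Mueller-Hinton agar plates seeded with a standard bacterial suspension. Test compound stock in DMSO, diluted with distilled water; 8 mm sterile filter-paper discs soaked in the solution. Ampicillin was the reference. Plates incubated at 35 °C for 24 h, in triplicate. Read-out is the average inhibition-zone diameter (mm) around each disc.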

Para-influenza-3 virus = assay: CPE reduction assay in Vero cells; assay type: cell-based, Parainfluenza-3 virus; details: Vero, read-out: Antiviral EC50, Para-influenza-3 virus
MT4 cells = details: MT4 cell cultures; colorimetric MTT cell viability assay
[9] = system: Influenza A/H1N1 A/Ned/378/05; assay: CPE reduction assay in MDCK cells; assay type: cell-based; details: Influenza A virus
[10] = system: Lactobacillus casei (NCIM-2651); assay: Agar disk diffusion, inhibition zone; assay type: cell-based; details: 100 µg/8 mm disc, triplicate, mean ± SD
[11] = system: Aspergillus fumigatus (NCIM 2081); assay: Agar disk diffusion, inhibition zone; assay type: cell-based; details: 100 µg/8 mm disc, triplicate, mean ± SD
[12] = system: Staphylococcus aureus (ATCC 29213); assay: MIC, broth microdilution; assay type: cell-based; details: ATCC29213, read-out: Minimum inhibitory concentration (MIC), SA
Procedure, shortened: (§4)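 Antibacterial MICs by CLSI broth microdilution in Mueller-Hinton broth. Test compounds and standard drugs are serially diluted two-fold from 512 to 0.25. The bacterial broth culture is grown 2-6 h to a 0.5 McFarland turbidity, then adjusted with sterile solution to the final inoculum.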

[13] = system: Pseudomonas aeruginosa (MCCB 0035); assay: MIC, broth microdilution; assay type: cell-based; details: read-out: Minimum inhibitory concentration (MIC), PA
Procedure, shortened: as §2

Adeno virus-2 = assay: CPE reduction assay in HEL cells; assay type: cell-based; details: read-out: Antiviral EC50, Adeno virus-2
Influenza B B/Ned/537/05 = assay: CPE reduction assay in MDCK cells; assay type: cell-based; details: Influenza B virus, read-out: Antiviral EC50, Influenza B B/Ned/537/05, MTS
[14] = system: Klebsiella aerogenes (NCIM-2098); assay: Agar disk diffusion, inhibition zone; assay type: cell-based; details: 100 µg/8 mm disc, triplicate, mean ± SD
Sindbis virus = assay: CPE reduction assay in Vero cells; assay type: cell-based; details: read-out: Antiviral EC50, Sindbis virus
[15] = system: Cryptococcus neoformans (ATCC 9011); assay: Agar disk diffusion, inhibition zone; assay type: cell-based; details: 100 µg/8 mm disc, triplicate, mean ± SD
[16] = system: Madin Darby canine kidney (MDCK) cells; details: dog
[17] = system: Cryptococcus neoformans (ATCC 9011); assay: MIC, broth microdilution; assay type: cell-based; details: ATCC9011, read-out: Minimum inhibitory concentration (MIC), CN
Procedure, shortened: as §1

[18] = system: Influenza A/H3N2 A/HK/7/87; assay: CPE reduction assay in MDCK cells; assay type: cell-based; details: Influenza A virus
Punta Toro virus = assay: CPE reduction assay in Vero cells; assay type: cell-based; details: read-out: Antiviral EC50, Punta Toro virus
[19] = system: Bacillus cereus (NCIM-2458); assay: MIC, broth microdilution; assay type: cell-based; details: NCIM2458, read-out: Minimum inhibitory concentration (MIC), BC
Procedure, shortened: as §2

Yellow Fever virus = assay: microbe, parasite or virus in culture; assay type: cell-based; details: Yellow fever virus, Vero, read-out: Antiviral EC50, Yellow Fever virus
[20] = system: Staphylococcus aureus (ATCC 29213); assay: Agar disk diffusion, inhibition zone; assay type: cell-based; details: 100 µg/8 mm disc, triplicate, mean ± SD
Procedure, shortened: as §3

[21] = system: Bacillus cereus (NCIM-2458); assay: Agar disk diffusion, inhibition zone; assay type: cell-based; details: 100 µg/8 mm disc, triplicate, mean ± SD
[22] = system: Aspergillus niger (NCIM 2191); assay: MIC, broth microdilution; assay type: cell-based; details: NCIM2191, read-out: Minimum inhibitory concentration (MIC), AN
Procedure, shortened: as §1

Reovirus-1 = assay: CPE reduction assay in Vero cells; assay type: cell-based; details: read-out: Antiviral EC50, Reovirus-1
[23] = system: Klebsiella aerogenes (NCIM-2098); assay: MIC, broth microdilution; assay type: cell-based; details: NCIM2098, read-out: Minimum inhibitory concentration (MIC), KA
Procedure, shortened: as §4

Human Coronavirus (229E) = assay: CPE reduction assay in HEL cells; assay type: cell-based; details: read-out: Antiviral EC50, Human Coronavirus (229E)
[24] = system: Candida albicans (NCIM 2087); assay: MIC, broth microdilution; assay type: cell-based; details: NCIM2087, read-out: Minimum inhibitory concentration (MIC), CA
Procedure, shortened: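 CLSI broth microdilution in Sabouraud liquid medium, with test compound two-fold serially diluted from 512 to 0.25. Fungal broth culture grown 24 h at 35 °C to 0.5 McFarland turbidity, then adjusted with sterile solution to a final […] inoculum. MIC expressed in µg/mL.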

[25] = system: Pseudomonas aeruginosa (MCCB 0035); assay: Agar disk diffusion, inhibition zone; assay type: cell-based; details: 100 µg/8 mm disc, triplicate, mean ± SD
[26] = read-out: Antiviral EC50, Influenza A/H1N1 A/Ned/378/05, MTS
[27] = read-out: Antiviral EC50, Influenza A/H1N1 A/Ned/378/05, visual CPE score
[28] = read-out: Antiviral EC50, Influenza A/H3N2 A/HK/7/87, MTS
[29] = read-out: Antiviral EC50, Influenza A/H3N2 A/HK/7/87, visual CPE score

SMILES	Minimum cytotoxic conc. [1] [µM]	MIC [2] [µg/mL]	MIC [3] [µg/mL]	EC50 (Vaccinia virus) [µM]	Diameter of growth inhibition zone, CA [4] [mm]	EC50 (Coxsackie virus B4) [µM]	Diameter of growth inhibition zone, ST [5] [mm]	Minimum cytotoxic conc. (Vero cells) [µM]	Diameter of growth inhibition zone, AN [6] [mm]	Diameter of growth inhibition zone, SP [7] [mm]	Diameter of growth inhibition zone, EC [8] [mm]	EC50 (Para-influenza-3 virus) [µM]	Minimum cytotoxic conc. (MT4 cells) [µM]	EC50 [9, 26] [µM]	EC50 [9, 27] [µM]	Diameter of growth inhibition zone, LC [10] [mm]	Diameter of growth inhibition zone, AF [11] [mm]	MIC [12] [µg/mL]	MIC [13] [µg/mL]	EC50 (Adeno virus-2) [µM]	further results
Cc1ccc(S(=O)(=O)N2C(=O)CSC2c2ccccc2[N+](=O)[O-])cc1 (centres unmarked) [5o, 3-[(4-Methylphenyl)sulfonyl]-2-(2-nitrophenyl)-1,3-thiazolidin-4-one]	>100	16 (≈ 42.3 µM)	16 (≈ 42.3 µM)	> 100	20 ± 1.1	> 100	10 ± 0.8	>100	19 ± 1.5	10 ± 1.5	16 ± 0.9	> 100	>125	> 100	> 100	12 ± 0.66	18 ± 0.9	16 (≈ 42.3 µM)	32 (≈ 84.6 µM)	> 100	EC50 (Influenza B B/Ned/537/05): > 100 µM; Diameter of growth inhibition zone, KA [14]: 12 ± 0.34 mm; EC50 (Sindbis virus): > 100 µM; Diameter of growth inhibition zone, CN [15]: 19 ± 1.2 mm; Cytotoxicity, Minimum cytotoxic conc. [16]: >100 µM; MIC [17]: 2 µg/mL (≈ 5.28 µM); EC50 [18, 28]: > 100 µM; EC50 [18, 29]: > 100 µM; EC50 (Punta Toro virus): > 100 µM; MIC [19]: 64 µg/mL (≈ 169 µM); EC50 (Yellow Fever virus): > 100 µM; Diameter of growth inhibition zone, SA [20]: 15 ± 1.5 mm; Diameter of growth inhibition zone, BC [21]: 10 ± 0.6 mm; MIC [22]: 16 µg/mL (≈ 42.3 µM); EC50 (Reovirus-1): > 100 µM; MIC [23]: 32 µg/mL (≈ 84.6 µM); EC50 (Human Coronavirus (229E)): > 100 µM; MIC [24]: 8 µg/mL (≈ 21.1 µM); Diameter of growth inhibition zone, PA [25]: 15 ± 1.1 mm
Cc1ccc(S(=O)(=O)N2C(=O)CSC2c2ccc(C(C)C)cc2)cc1 (centres unmarked) [5n, 3-[(4-Methylphenyl)sulfonyl]-2-[4-(propan-2-yl)phenyl]-1,3-thiazolidin-4-one]	>100	> 512	> 256	> 100	9 ± 1.5	> 100	07 ± 1.5	>100	10 ± 1.2	07 ± 0.6	08 ± 0.65	> 100	>125	> 100	> 100	07 ± 0.30	9.5 ± 0.9	> 256	> 256	> 100	EC50 (Influenza B B/Ned/537/05): > 100 µM; Diameter of growth inhibition zone, KA [14]: 07 ± 0.7 mm; EC50 (Sindbis virus): > 100 µM; Diameter of growth inhibition zone, CN [15]: 5 ± 0.3 mm; Cytotoxicity, Minimum cytotoxic conc. [16]: >100 µM; MIC [17]: > 512 µg/mL; EC50 [18, 28]: > 100 µM; EC50 [18, 29]: > 100 µM; EC50 (Punta Toro virus): > 100 µM; MIC [19]: > 256 µg/mL; EC50 (Yellow Fever virus): > 100 µM; Diameter of growth inhibition zone, BC [21]: 07 ± 0.1 mm; MIC [22]: > 256 µg/mL; EC50 (Reovirus-1): > 100 µM; MIC [23]: > 256 µg/mL; EC50 (Human Coronavirus (229E)): > 100 µM; MIC [24]: > 256 µg/mL; Diameter of growth inhibition zone, PA [25]: 8.5 ± 1.5 mm
